According to ChEMBL document CHEMBL1157799, “Creating an antibacterial with in vivo efficacy: synthesis and characterization of potent inhibitors of the bacterial cell division protein FtsZ with improved pharmaceutical properties” (J Med Chem, 2010):
In brackets after ≈: the same amount, converted by molar mass. Activity calls are given as the source filed them. The calls are words filed in the database; no cut-off is given here.

What was measured:
Staphylococcus aureus [1] = assay: Antibacterial activity against Staphylococcus aureus ATCC 29213 by broth microdilution assay in presence of 2% bovine serum albumin; type: functional
Procedure, shortened: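 Broth microdilution MIC per CLSI recommendations, with 2% w/v bovine serum albumin added to the assay medium to track the effect of protein on antibacterial activity.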

Staphylococcus aureus [2] = assay: Antibacterial activity against Staphylococcus aureus ATCC 29213 by broth microdilution assay; type: functional
Procedure, shortened: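 Broth microdilution MIC per CLSI recommendations; reproducibility within one 2-fold dilution of the end point.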

Plasma [3] = assay: Plasma protein binding in mouse at 10 uM by equilibrium dialysis; type: ADME, cell-free
Procedure, shortened: (§1)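 Binding to plasma measured by equilibrium dialysis of a 10 µM compound solution. Reported as fraction unbound or percent bound.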

Staphylococcus aureus [4] = assay: Antimicrobial activity against Staphylococcus aureus Smith infected in ip dosed mouse administered as single dose 1 hr after bacterial inoculation; type: functional
Procedure, shortened: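 Mice inoculated IP with an LD90-100 of S. aureus Smith (4×10^5 CFU/mouse) in 0.5 mL brain heart infusion broth with 5% mucin. Single IP dose of test substance or vehicle 1 h after inoculation, at 3, 10 or 30 mg/kg. Mortality monitored for 7 days. ED50 by nonlinear regression.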

Cytochrome P450 2C9 = Cytochrome P450 2C9 (Homo sapiens, UniProt P11712); assay: Inhibition of human recombinant CYP2C9 by fluorescence assay; type: ADME
Procedure, shortened: (§2)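 Human recombinant CYP isozymes tested by metabolism of fluorogenic substrates, read by fluorescence. IC50 in µg/mL.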

[5] = Clearance in mouse microsome at 10 uM by LC/MS/MS analysis; type: ADME, Liver; conditions: microsomes
Procedure, shortened: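 Microsomal stability: compound at 10 µM incubated with microsomes. Parent remaining followed over a time course by LC/MS to give clearance per mg protein.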

Staphylococcus aureus [6] = assay: Antimicrobial activity against Staphylococcus aureus Smith infected in mouse assessed as suppression of bacteria-induced mortality at 3 to 30 mg/kg, sc administered as single dose 1 hr after bacterial inoculation measured on day 2; type: functional, organism-based
Procedure, shortened: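 Mice inoculated IP with an LD90-100 of S. aureus Smith in 0.5 mL brain heart infusion broth with 5% mucin (4×10⁵ CFU/mouse for the IP study, 5×10⁵ CFU/mouse for the SC study). Vehicle or test agent given SC or IP 1 h post-infection at 3, 10 or 30 mg/kg. Mortality followed 7 days. ED50 by nonlinear regression.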

[7] = Chemical stability in phosphate buffered saline assessed as compound remaining at 10 uM after 24 hrs by LC/MS/MS analysis; type: physicochemical; conditions: buffer
Procedure, shortened: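 10 µM solution in phosphate buffered saline held 24 h at 37 °C. Parent remaining quantified by LC/MS.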

Cytochrome P450 1A2 = biological target: T1, Cytochrome P450 1A2 (Homo sapiens, UniProt P05177); assay: Inhibition of human recombinant CYP1A2 by fluorescence assay; type: ADME; procedure, shortened: as §2
T1 sequence (P05177 whole entry): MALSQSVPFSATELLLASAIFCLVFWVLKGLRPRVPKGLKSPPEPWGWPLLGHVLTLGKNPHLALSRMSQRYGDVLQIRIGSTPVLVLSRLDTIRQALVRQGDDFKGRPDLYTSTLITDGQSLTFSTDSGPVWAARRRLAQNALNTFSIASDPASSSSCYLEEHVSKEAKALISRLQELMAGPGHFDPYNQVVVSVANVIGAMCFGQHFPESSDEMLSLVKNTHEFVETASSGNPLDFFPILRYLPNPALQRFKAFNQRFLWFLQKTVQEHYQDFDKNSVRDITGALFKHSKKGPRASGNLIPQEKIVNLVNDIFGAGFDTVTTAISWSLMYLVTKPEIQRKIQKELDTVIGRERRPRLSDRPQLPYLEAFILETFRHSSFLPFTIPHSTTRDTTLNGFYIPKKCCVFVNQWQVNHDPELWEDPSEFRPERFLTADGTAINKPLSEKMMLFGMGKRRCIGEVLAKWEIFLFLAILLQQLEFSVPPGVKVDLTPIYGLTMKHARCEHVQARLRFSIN

[8] = Clearance in mouse hepatocytes at 10 uM assessed per 10^6 cells by LC/MS/MS analysis; type: ADME, cell-based, Liver, Hepatocyte
Procedure, shortened: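 Hepatocyte stability: compound at 10 µM incubated with hepatocytes. Parent loss over a time course measured by LC/MS/MS, and clearance expressed per 10⁶ cells.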

Cytochrome P450 2D6 = Cytochrome P450 2D6 (Homo sapiens, UniProt P10635); assay: Inhibition of human recombinant CYP2D6 by fluorescence assay; type: ADME; procedure, shortened: as §2
[9] = biological target: T2, Cell division protein FtsZ (Staphylococcus aureus) (UniProt P0A031); assay: Inhibition of Staphylococcus aureus ATCC 29213 FtsZ assessed as lowest drug level required for ballooning of cells by light microscopy
T2 sequence (whole entry): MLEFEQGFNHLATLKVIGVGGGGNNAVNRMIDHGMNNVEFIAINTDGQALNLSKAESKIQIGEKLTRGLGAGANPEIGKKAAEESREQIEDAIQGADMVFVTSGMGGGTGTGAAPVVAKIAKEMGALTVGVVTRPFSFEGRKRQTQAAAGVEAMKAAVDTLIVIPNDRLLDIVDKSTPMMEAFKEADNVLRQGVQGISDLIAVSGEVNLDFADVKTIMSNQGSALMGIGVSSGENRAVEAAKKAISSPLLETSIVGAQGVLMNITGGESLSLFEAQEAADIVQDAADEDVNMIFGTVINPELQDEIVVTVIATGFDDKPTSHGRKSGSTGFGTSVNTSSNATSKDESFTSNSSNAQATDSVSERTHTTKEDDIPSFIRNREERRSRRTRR
Procedure, shortened: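 Cocci examined by light microscopy for morphology. Value is the lowest concentration at which ballooning appears; WT is recorded when morphology is unchanged.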

Plasma [10] = assay: Metabolic stability in mouse plasma assessed as compound remaining at 10 uM after 24 hrs by LC/MS/MS analysis; type: ADME, cell-free
Procedure, shortened: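 10 µM compound in mouse plasma incubated 24 h at 37 °C. Percent remaining measured by LC/MS.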

Plasma [11] = assay: Fraction unbound in mouse plasma at 10 uM by equilibrium dialysis; type: ADME, cell-free; procedure, shortened: as §1
Plasma [12] = assay: Fraction unbound in human plasma at 10 uM by equilibrium dialysis; type: ADME, cell-free; procedure, shortened: as §1
Staphylococcus aureus [13] = assay: Antimicrobial activity against Staphylococcus aureus Smith infected in sc dosed mouse administered as single dose 1 hr after bacterial inoculation; type: functional
Procedure, shortened: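 Mice inoculated IP with an LD90-100 of S. aureus Smith (5×10^5 CFU/mouse) in 0.5 mL brain heart infusion broth with 5% mucin. Single SC dose of test substance or vehicle 1 h after inoculation, at 3, 10 or 30 mg/kg. Mortality monitored for 7 days. ED50 by nonlinear regression.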

Cytochrome P450 3A4 = Cytochrome P450 3A4 (Homo sapiens, UniProt P08684); assay: Inhibition of human recombinant CYP3A4 by fluorescence assay; type: ADME; procedure, shortened: as §2
Cytochrome P450 2C19 = Cytochrome P450 2C19 (Homo sapiens, UniProt P33261); assay: Inhibition of human recombinant CYP2C19 by fluorescence assay; type: ADME; procedure, shortened: as §2
Chain of Cytochrome P450 2C19 (P33261 whole entry): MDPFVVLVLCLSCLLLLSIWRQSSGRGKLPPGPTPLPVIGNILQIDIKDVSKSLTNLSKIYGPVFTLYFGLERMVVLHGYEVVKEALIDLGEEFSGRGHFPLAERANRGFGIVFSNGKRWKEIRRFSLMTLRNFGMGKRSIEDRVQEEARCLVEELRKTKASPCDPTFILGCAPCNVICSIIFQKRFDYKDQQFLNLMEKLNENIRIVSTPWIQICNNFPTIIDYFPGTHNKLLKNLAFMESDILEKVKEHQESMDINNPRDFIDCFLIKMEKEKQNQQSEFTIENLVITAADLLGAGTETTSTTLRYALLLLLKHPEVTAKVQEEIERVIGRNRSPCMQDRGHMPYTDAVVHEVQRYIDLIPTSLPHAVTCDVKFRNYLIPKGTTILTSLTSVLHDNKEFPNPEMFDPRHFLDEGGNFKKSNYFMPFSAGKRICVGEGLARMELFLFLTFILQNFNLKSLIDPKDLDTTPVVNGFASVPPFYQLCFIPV

Chain of Cytochrome P450 3A4 (P08684 whole entry): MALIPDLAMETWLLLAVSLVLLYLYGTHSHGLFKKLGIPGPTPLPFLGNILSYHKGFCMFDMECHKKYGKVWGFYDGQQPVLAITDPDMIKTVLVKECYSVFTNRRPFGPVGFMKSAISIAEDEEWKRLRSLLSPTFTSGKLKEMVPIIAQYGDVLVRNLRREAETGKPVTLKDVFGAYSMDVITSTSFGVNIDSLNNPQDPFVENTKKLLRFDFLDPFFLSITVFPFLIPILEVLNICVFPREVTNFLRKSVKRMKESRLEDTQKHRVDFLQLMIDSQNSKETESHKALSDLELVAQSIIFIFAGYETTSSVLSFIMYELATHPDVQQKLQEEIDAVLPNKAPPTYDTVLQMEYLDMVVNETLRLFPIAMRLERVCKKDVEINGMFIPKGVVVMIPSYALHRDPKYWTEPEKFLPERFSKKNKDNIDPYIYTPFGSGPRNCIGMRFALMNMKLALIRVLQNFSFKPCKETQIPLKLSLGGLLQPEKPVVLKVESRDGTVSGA
Chain of Cytochrome P450 2C9 (P11712 whole entry): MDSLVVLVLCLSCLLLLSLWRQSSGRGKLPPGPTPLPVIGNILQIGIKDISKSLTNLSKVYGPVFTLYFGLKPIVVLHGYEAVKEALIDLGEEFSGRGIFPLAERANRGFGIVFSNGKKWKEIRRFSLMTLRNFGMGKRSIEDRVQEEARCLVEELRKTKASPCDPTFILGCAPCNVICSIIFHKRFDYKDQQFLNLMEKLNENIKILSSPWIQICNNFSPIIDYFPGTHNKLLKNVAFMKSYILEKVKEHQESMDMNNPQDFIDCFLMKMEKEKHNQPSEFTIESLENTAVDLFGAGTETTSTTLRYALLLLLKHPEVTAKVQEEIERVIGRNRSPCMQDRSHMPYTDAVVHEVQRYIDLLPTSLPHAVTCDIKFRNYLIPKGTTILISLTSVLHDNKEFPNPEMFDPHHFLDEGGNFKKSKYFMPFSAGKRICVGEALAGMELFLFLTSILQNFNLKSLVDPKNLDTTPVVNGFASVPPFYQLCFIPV
Chain of Cytochrome P450 2D6 (P10635 whole entry): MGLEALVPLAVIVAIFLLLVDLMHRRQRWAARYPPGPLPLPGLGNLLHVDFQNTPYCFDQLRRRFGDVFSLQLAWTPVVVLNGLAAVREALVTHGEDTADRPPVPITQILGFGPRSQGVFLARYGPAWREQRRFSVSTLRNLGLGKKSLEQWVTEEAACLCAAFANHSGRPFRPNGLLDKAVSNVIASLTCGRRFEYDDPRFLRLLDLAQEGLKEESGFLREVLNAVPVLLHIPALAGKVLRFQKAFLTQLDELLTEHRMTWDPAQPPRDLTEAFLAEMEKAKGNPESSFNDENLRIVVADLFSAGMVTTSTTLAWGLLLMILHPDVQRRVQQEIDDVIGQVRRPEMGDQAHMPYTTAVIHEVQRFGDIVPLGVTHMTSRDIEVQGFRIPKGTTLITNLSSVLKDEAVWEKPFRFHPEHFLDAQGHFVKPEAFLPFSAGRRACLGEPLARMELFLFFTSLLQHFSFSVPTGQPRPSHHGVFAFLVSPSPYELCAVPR

SMILES	MIC (Staphylococcus aureus [1]) [µg/mL]	MIC (Staphylococcus aureus [2]) [µg/mL]	Activity [9] [µg/mL]	also measured
NC(=O)c1c(F)ccc(OCc2nc3cc(Cl)ncc3s2)c1F	32	8 (≈ 22.5 µM)		
NC(=O)c1c(F)ccc(OCc2nc3cc(Cl)ccc3s2)c1F			0.25	PPB (Plasma [3]): 96.4%; ED50 (Staphylococcus aureus [4]): 41 mg/kg; IC50 (Cytochrome P450 2C9): > 33.8 µM; CL [5]: 14 µL/min/mg; Activity (Staphylococcus aureus [6]): inactive; Stability [7]: 99%; IC50 (Cytochrome P450 1A2): > 33.8 µM; CL [8]: 31.2 uL/min/10^6cells; IC50 (Cytochrome P450 2D6): > 33.8 µM; Stability (Plasma [10]): 99%; Fu (Plasma [11]): 3%; Fu (Plasma [12]): 1%; ED50 (Staphylococcus aureus [13]): > 30 mg/kg; IC50 (Cytochrome P450 3A4): > 33.8 µM; IC50 (Cytochrome P450 2C19): > 33.8 µM
NC(=O)c1c(F)ccc(OCc2nc3cc(N)ccc3s2)c1F		> 64		
Cc1cnc(COc2ccc(F)c(C(N)=O)c2F)s1	256	256 (≈ 900 µM)		
COc1ccc2nc(COc3ccc(F)c(C(N)=O)c3F)sc2c1		> 256		
COc1cccc2sc(COc3ccc(F)c(C(N)=O)c3F)nc12		16 (≈ 45.7 µM)	64	
NC(=O)c1c(F)ccc(OCc2ccc3ccccc3n2)c1F	32			MIC [9]: 16 µg/mL (≈ 50.9 µM)
NC(=O)c1c(F)ccc(OCc2nc3cc(C(F)(F)F)ccc3s2)c1F		0.25 (≈ 0.644 µM)	0.5	
NC(=O)c1c(F)ccc(OCc2nc3cc(-c4ncno4)ccc3s2)c1F		0.5 (≈ 1.29 µM)	0.5	
NC(=O)c1c(F)ccc(OCc2nc3cccc(-c4ccccc4)c3s2)c1F		> 256		
NC(=O)c1c(F)ccc(OCc2nc3cc(C(=O)O)ccc3s2)c1F		> 64		
COc1cc2nc(COc3ccc(F)c(C(N)=O)c3F)sc2nc1Cl	> 64	16 (≈ 41.5 µM)		
CCCc1ccc2sc(COc3ccc(F)c(C(N)=O)c3F)nc2c1			0.125	
NC(=O)c1c(F)ccc(OCc2nc3ccccc3o2)c1F		128 (≈ 421 µM)		MIC [9]: 256 µg/mL (≈ 841 µM)
NC(=O)c1c(F)ccc(OCc2nc3cc(-c4ncc[nH]4)ccc3s2)c1F		> 64		
NC(=O)c1c(F)ccc(Oc2nc3ccccc3s2)c1F	> 256	> 256		
CCCCCCOc1ccc(F)c(C(N)=O)c1F	32			MIC [9]: 8 µg/mL (≈ 31.1 µM)
NC(=O)c1c(F)ccc(OCc2nc3ccc(Cl)cc3s2)c1F		4 (≈ 11.3 µM)	8	
Cc1ccc2sc(COc3ccc(F)c(C(N)=O)c3F)nc2c1		4 (≈ 12 µM)	8	
COC(=O)c1ccc2sc(COc3ccc(F)c(C(N)=O)c3F)nc2c1		1 (≈ 2.64 µM)	2	
